Test results taken from ChEMBL document CHEMBL4393708, “Pyridinylimidazoles as dual glycogen synthase kinase 3β/p38α mitogen-activated protein kinase inhibitors” (Eur J Med Chem, 2019).
Values after ≈ are worked out from the molar mass of the structure shown.

How the values were obtained:
[1] = biological target: Glycogen synthase kinase-3 beta (Homo sapiens, UniProt P49841); assay: Competitive inhibition of human recombinant full length GSK3beta using YRRAAVPPSPSLSRHSSPHQ(pS)EDEEE as substrate preincubated with enzyme for 10 mins followed by substrate and 25 uM ATP addition measured after 60 mins by ADP-Glo luminescence assay
Procedure, shortened: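 Compounds in serial dilutions were preincubated with kinase for 10 min at rt. Substrate/ATP was then added and the reaction ran 60 min at rt. ADP-Glo reagent 60 min, detection reagent 30 min, then luminescence read (500 ms integration).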

[2] = biological target: Glycogen synthase kinase-3 alpha (Homo sapiens, UniProt P49840); assay: Inhibition of human recombinant full length GSK3alpha using YRRAAVPPSPSLSRHSSPHQ(pS)EDEEE as substrate preincubated with enzyme for 10 mins followed by substrate and 25 uM ATP addition measured after 60 mins by ADP-Glo luminescence assay
Procedure, shortened: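 Recombinant human GSK3α at 0.50 ng/µL, 25 µM ATP, 0.2 µg/µL substrate G50-58, serial compound dilutions. Kinase was preincubated with compound 10 min at rt, then run 60 min at rt after substrate/ATP addition. ADP-Glo reagent 60 min, detection reagent 30 min, luminescence read. Uninhibited-kinase and ATP/substrate-only controls were included.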

[3] = Metabolic stability in human liver microsomes assessed as parent compound remaining after 20 mins by LC-MS analysis relative to control; type: ADME, Microsome; settings: read-out: Stability
[4] = Metabolic stability in human liver microsomes assessed as parent compound remaining after 240 mins by LC-MS analysis relative to control; type: ADME, Microsome; settings: read-out: Stability
[5] = Plasma clearance in RjOrl:Swiss CD-1 mouse at 10 mg/kg, iv administered as single dose measured after 10 mins by LC-MS analysis; type: ADME, organism-based
Procedure, shortened: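 Adult male mice received a single 10 mg/kg intravenous injection. Plasma was sampled at 10, 30 and 120 min after dosing. Samples were prepared and analyzed by LC-MS.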

[6] = biological target: CYP1A2 (Homo sapiens, UniProt P05177); assay: Inhibition of human recombinant CYP1A2 expressed in baculovirus infected insect cells using 3-cyano-7-ethoxycoumarin as substrate at 10 uM in presence of NADPH by fluorimetric analysis relative to control; type: ADME; settings: probe 3-cyano-7-ethoxycoumarin
[7] = biological target: CYP2C9 (Homo sapiens, UniProt P11712); assay: Inhibition of human recombinant CYP2C9 expressed in baculovirus infected insect cells using OOMR as substrate at 10 uM in presence of NADPH by fluorimetric analysis relative to control; type: ADME; settings: probe OOMR
[8] = biological target: hERG (KCNH2) (Homo sapiens, UniProt Q12809); assay: Inhibition of tracer Red binding to human ERG expressed in membranes at 10 uM after 4 hrs by fluorescence polarization assay relative to control; settings: membranes expressing human ERG, probe tracer Red
[9] = Solubility of the compound in PBS buffer at pH 7.8 after 1 hr by HPLC analysis; type: physicochemical
[10] = biological target: Tyrosine-protein kinase ABL1 (Homo sapiens) (UniProt P00519); assay: Inhibition of recombinant human ABL1 at 1 uM using Ulight-TK peptide as substrate measured after 30 mins in presence of ATP by LANCE assay relative to control
[11] = biological target: RAC-alpha serine/threonine-protein kinase (Homo sapiens) (UniProt P31749); assay: Inhibition of recombinant human AKT1 at 1 uM using CREBtide as substrate measured after 60 mins in presence of ATP by LANCE assay relative to control
[12] = biological target: Mitogen-activated protein kinase 1 (Homo sapiens) (UniProt P28482); assay: Inhibition of human recombinant ERK2 at 1 uM using Ulight-CFFKNIVTPRTPPPSQGK-amide as substrate measured after 15 mins in presence of ATP by LANCE assay relative to control
Procedure, shortened: (§1)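 Kinase panel run by an outside provider (Eurofins Cerep) in a LANCE assay, single test concentration of 1 µM, results as percent inhibition.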

[13] = biological target: Inhibitor of nuclear factor kappa-B kinase subunit alpha (Homo sapiens) (UniProt O15111); assay: Inhibition of human recombinant IKKalpha at 1 uM using Ulight-IKappaB-alpha as substrate measured after 30 mins in presence of ATP by LANCE assay relative to control; procedure, shortened: as §1
[14] = biological target: Tyrosine-protein kinase JAK3 (Homo sapiens) (UniProt P52333); assay: Inhibition of human recombinant JAK3 at 1 uM using Ulight-CAGAGAIETDKEYYTVKD as substrate measured after 60 mins in presence of ATP by LANCE assay relative to control; procedure, shortened: as §1
[15] = biological target: Vascular endothelial growth factor receptor 2 (Homo sapiens) (UniProt P35968); assay: Inhibition of human recombinant KDR at 1 uM using Ulight-CAGAGAIETDKEYYTVKD as substrate measured after 60 mins in presence of ATP by LANCE assay relative to control; procedure, shortened: as §1
[16] = biological target: MAP kinase-interacting serine/threonine-protein kinase 2 (Homo sapiens) (UniProt Q9HBH9); assay: Inhibition of human recombinant MNK2 at 1 uM using CREBtide as substrate measured after 90 mins in presence of ATP by LANCE assay relative to control; procedure, shortened: as §1
[17] = biological target: Serine/threonine-protein kinase PAK 2 (Homo sapiens) (UniProt Q13177); assay: Inhibition of human recombinant PAK2 at 1 uM using Ulight-RRRSLLE as substrate measured after 60 mins in presence of ATP by LANCE assay relative to control; procedure, shortened: as §1
[18] = biological target: Serine/threonine-protein kinase pim-2 (Homo sapiens) (UniProt Q9P1W9); assay: Inhibition of human recombinant PIM2 at 1 uM using CREBtide as substrate measured after 60 mins in presence of ATP by LANCE assay relative to control; procedure, shortened: as §1
[19] = biological target: Protein kinase C beta type (Homo sapiens) (UniProt P05771); assay: Inhibition of human recombinant PKCbeta at 1 uM using CREBtide as substrate measured after 15 mins in presence of ATP by LANCE assay relative to control; procedure, shortened: as §1
[20] = biological target: Serine/threonine-protein kinase PLK1 (Homo sapiens) (UniProt P53350); assay: Inhibition of human recombinant PLK1 at 1 uM using Ulight-FLGFTYVAP as substrate measured after 60 mins in presence of ATP by LANCE assay relative to control; procedure, shortened: as §1
[21] = biological target: Mitogen-activated protein kinase 14 (Homo sapiens, UniProt Q16539); assay: Inhibition of human recombinant SAPK2A at 1 uM using Ulight-CFFKNIVTPRTPPPSQGK-amide as substrate measured after 30 mins in presence of ATP by LANCE assay relative to control; procedure, shortened: as §1
[22] = biological target: Proto-oncogene tyrosine-protein kinase Src (Homo sapiens) (UniProt P12931); assay: Inhibition of human recombinant SRC at 1 uM using Ulight-Poly GAT[EAY(1:1:1)]n as substrate measured after 10 mins in presence of ATP by LANCE assay relative to control; procedure, shortened: as §1
[23] = Ratio of drug concentration in RjOrl:Swiss CD-1 mouse brain at 10 mg/kg, iv to IC50 for human recombinant full length GSK3beta; type: ADME, organism-based; settings: in vivo
Procedure, shortened: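 Adult male mice received a single 10 mg/kg intravenous dose. After the final plasma sample at 2 h, the mice were sacrificed and brains dissected. Brain concentration was measured by LC-MS and related to the in vitro IC50 values for GSK3β and p38α.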

Tyrosine-protein kinase ABL1 (Homo sapiens), sequence (P00519 whole entry): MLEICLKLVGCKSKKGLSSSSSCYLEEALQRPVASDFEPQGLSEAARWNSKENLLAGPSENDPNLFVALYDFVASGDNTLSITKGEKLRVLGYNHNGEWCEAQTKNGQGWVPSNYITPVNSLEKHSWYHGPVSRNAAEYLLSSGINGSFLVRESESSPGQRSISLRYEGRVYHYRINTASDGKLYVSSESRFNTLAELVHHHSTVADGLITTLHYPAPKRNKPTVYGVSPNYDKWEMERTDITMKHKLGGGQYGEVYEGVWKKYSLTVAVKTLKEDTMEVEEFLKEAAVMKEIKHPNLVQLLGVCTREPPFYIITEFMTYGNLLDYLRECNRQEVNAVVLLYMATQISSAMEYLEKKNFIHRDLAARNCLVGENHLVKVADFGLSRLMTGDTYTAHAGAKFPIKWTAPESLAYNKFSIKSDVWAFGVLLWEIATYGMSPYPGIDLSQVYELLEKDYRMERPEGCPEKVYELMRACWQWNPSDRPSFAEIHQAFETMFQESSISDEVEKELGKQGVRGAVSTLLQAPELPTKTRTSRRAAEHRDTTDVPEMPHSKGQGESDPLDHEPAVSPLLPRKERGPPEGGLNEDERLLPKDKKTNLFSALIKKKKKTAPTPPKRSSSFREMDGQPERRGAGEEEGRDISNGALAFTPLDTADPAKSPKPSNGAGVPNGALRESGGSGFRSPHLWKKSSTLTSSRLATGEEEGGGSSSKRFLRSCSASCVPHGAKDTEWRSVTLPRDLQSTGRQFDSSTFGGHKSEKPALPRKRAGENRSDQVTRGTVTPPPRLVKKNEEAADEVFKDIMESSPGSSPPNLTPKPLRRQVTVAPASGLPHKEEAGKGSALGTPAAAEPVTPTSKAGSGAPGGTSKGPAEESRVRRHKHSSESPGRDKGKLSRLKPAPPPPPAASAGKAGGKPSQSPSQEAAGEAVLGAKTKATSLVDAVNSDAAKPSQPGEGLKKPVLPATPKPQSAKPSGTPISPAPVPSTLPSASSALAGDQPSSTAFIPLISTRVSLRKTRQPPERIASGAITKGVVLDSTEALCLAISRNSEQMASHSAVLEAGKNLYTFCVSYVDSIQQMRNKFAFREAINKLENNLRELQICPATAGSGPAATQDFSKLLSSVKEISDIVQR
Proto-oncogene tyrosine-protein kinase Src (Homo sapiens), sequence (P12931 2-536 limits assumed): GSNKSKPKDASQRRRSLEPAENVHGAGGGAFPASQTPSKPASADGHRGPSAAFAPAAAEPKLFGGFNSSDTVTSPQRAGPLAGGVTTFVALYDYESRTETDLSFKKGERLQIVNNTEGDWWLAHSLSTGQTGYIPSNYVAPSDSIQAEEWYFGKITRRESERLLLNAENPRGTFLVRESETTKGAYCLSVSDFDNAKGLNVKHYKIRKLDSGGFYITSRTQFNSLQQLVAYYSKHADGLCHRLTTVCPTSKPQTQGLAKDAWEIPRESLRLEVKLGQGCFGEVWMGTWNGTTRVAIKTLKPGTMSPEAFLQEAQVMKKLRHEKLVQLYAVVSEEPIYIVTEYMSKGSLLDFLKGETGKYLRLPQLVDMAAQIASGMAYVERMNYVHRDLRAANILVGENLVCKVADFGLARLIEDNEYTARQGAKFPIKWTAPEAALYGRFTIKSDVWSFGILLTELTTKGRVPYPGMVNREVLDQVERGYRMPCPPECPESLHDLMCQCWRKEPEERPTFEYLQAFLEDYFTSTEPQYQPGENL
Mitogen-activated protein kinase 1 (Homo sapiens), sequence (P28482 whole entry): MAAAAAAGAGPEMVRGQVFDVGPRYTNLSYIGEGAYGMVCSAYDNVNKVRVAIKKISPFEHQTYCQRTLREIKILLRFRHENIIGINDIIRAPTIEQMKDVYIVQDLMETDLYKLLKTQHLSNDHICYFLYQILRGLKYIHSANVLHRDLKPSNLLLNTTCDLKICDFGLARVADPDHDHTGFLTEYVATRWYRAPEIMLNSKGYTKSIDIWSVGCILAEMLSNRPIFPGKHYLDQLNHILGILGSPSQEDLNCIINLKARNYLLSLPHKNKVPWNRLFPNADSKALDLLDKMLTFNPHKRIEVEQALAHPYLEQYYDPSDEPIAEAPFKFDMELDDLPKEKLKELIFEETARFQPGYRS
Mitogen-activated protein kinase 14, sequence (Q16539 whole entry): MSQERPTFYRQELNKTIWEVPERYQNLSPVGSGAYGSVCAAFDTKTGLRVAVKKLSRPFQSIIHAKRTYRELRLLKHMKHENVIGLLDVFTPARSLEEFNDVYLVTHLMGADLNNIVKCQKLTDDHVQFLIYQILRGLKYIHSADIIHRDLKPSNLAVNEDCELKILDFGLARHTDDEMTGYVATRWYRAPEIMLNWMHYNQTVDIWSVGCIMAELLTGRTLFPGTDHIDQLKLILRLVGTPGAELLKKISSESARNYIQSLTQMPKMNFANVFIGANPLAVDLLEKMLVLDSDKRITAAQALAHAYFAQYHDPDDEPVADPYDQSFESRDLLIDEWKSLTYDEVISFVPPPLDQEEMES
Inhibitor of nuclear factor kappa-B kinase subunit alpha (Homo sapiens), sequence (O15111 whole entry): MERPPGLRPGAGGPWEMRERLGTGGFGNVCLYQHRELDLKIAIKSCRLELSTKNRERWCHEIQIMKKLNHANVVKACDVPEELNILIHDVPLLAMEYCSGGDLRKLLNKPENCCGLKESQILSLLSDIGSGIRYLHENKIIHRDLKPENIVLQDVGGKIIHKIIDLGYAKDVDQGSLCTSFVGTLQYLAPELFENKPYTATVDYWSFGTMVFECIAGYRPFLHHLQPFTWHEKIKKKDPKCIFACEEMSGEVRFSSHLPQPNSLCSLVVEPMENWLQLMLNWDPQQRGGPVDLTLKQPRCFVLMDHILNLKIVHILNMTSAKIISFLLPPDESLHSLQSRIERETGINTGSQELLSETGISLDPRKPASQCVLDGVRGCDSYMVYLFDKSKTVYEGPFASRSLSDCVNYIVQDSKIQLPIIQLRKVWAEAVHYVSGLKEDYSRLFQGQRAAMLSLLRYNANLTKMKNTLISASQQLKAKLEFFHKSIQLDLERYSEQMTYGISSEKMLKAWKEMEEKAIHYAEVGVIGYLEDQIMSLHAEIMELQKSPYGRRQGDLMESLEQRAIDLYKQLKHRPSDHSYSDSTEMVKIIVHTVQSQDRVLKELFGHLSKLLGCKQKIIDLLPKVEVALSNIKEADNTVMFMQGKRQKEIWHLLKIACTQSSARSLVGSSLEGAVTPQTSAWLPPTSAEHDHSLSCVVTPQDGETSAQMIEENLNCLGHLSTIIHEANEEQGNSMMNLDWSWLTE
Glycogen synthase kinase-3 alpha, sequence (P49840 whole entry): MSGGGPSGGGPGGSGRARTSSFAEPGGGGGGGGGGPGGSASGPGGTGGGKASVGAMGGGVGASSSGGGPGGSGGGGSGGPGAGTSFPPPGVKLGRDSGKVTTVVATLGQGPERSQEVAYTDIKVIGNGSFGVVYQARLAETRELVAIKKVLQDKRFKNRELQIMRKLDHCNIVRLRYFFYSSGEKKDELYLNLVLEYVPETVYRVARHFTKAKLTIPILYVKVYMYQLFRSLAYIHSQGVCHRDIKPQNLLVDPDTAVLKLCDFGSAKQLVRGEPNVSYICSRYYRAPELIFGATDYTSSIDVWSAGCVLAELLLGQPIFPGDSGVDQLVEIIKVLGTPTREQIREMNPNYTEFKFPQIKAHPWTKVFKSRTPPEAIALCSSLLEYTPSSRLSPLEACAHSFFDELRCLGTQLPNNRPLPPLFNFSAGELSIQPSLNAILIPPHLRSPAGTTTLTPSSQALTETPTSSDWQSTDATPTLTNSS
Protein kinase C beta type (Homo sapiens), sequence (P05771 2-671 limits assumed): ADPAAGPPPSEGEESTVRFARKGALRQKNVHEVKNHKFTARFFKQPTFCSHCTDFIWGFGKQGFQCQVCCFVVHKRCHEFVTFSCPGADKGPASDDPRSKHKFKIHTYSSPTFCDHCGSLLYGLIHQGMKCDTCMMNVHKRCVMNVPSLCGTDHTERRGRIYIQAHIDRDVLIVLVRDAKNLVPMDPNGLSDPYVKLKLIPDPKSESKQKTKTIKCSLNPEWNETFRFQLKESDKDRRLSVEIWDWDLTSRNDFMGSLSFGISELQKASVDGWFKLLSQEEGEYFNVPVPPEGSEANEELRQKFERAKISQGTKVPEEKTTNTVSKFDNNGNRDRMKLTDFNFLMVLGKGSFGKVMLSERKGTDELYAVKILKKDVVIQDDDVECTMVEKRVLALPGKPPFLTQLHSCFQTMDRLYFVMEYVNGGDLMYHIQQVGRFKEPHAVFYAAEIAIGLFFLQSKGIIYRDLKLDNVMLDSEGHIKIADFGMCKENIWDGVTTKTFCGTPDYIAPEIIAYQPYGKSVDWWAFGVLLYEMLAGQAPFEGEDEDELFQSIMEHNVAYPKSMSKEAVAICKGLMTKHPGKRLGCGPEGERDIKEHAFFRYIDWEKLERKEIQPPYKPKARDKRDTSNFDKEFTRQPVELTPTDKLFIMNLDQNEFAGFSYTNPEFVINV
Glycogen synthase kinase-3 beta, sequence (P49841 whole entry): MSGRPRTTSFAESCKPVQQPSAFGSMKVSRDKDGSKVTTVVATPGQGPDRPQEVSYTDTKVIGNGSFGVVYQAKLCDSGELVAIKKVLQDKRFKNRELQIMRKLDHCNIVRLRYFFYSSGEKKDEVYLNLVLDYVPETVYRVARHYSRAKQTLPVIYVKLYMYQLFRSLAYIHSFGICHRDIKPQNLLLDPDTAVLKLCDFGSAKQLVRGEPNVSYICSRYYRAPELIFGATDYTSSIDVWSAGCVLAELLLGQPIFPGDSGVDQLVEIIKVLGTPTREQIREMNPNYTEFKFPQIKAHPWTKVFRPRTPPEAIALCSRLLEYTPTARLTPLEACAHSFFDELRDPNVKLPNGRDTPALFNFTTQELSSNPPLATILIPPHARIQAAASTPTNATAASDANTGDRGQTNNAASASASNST
Serine/threonine-protein kinase pim-2 (Homo sapiens), sequence (Q9P1W9 whole entry, looked up): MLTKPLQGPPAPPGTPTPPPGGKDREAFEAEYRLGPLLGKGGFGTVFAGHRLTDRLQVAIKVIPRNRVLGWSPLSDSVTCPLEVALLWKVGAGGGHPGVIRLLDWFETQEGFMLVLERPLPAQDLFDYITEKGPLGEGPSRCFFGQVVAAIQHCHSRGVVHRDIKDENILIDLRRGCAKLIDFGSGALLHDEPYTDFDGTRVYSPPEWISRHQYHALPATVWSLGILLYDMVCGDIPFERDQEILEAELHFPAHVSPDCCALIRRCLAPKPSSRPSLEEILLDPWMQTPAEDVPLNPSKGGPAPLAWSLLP

Structure (SMILES): CCc1nc(-c2ccc(F)cc2)c(-c2ccnc(NC(=O)C3CC3)c2)[nH]1
- IC50 [1]: 35 to 45.6 nM
- IC50 [2]: 301 nM
- remaining at 20 min [3]: 93.4%
- remaining at 4 h [4]: 98.3%
- concentration at 10 min [5]: 850 ng/mL
- inhibition at 10 µM [6]: 83.6%
- inhibition at 10 µM [7]: 83.6%
- inhibition at 4 h, 10 µM [8]: 43.3%
- solubility at 1 h [9]: 155 µg/mL (≈ 442 µM)
- inhibition [10]: 91.5%
- inhibition [11]: 2.06%
- inhibition [12]: 10.9%
- inhibition [13]: -2.16%
- inhibition [14]: 24.8%
- inhibition [15]: 98.7%
- inhibition [16]: 1.16%
- inhibition [17]: 5.58%
- inhibition [18]: -0.24%
- inhibition [19]: 10.7%
- inhibition [20]: 2.78%
- inhibition [21]: 93.6%
- inhibition [22]: 51.6%
- Ratio [23]: 1.1
